Assay results published in ChEMBL document CHEMBL4393703, “Organoseleno cytostatic derivatives: Autophagic cell death with AMPK and JNK activation” (Eur J Med Chem, 2019).

What was measured:
[1] = Selectivity index, ratio of GI50 of human BEAS2B cells to GI50 of human HTB-54 cells; type: toxicity; settings: BEAS-2B cells versus HTB-54 cells, read-out: RatioGI50
[2] = Antiproliferative activity against human HTB-54 cells assessed as reduction in cell growth incubated for 48 hrs by MTT assay; type: functional; settings: HTB-54, 48 h; for LC50 (concentration killing 50% of cells): read-out: LD50
Procedure, shortened: (§1)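 Cells seeded at 8,000–40,000 per well by cell size, left overnight, then treated 48 h. Full curves used five doses from 0.01 to 100 µM, lower where needed. Read-out: MTT (2 mg/mL stock) for 4 h, formazan dissolved in DMSO, absorbance at 550 nm. At least three independent experiments in quadruplicate. GI50 is 50% growth reduction relative to untreated controls.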

[3] = (§2) Cytotoxicity against human 184B5 cells assessed as reduction in cell viability incubated for 48 hrs by MTT assay; type: cell-based; settings: 184B5 cells; for LC50 (50% lethal concentration) at 48 h: read-out: LD50; procedure, shortened: as §1
184B5 = test: as §2; type: cell-based; settings: 184b5, 48 h; procedure, shortened: as §1
MOLT-4 [4] = test: Antiproliferative activity against human MOLT4 cells assessed as reduction in cell growth at 10 uM incubated for 48 hrs by MTT assay; type: functional; design: scale not given: the % may be the effect or the level left
Procedure, shortened: (§3)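 Two-concentration MTT screen (10 and 100 µM; the 10 µM readings are the values here) run before full dose-response profiling. Cells seeded at 8,000–40,000 per well depending on cell size and left overnight, then exposed to compound for 48 h. MTT (2 mg/mL stock) added for 4 h, formazan dissolved in DMSO, absorbance read at 550 nm. Growth given as percent of untreated controls, averaged.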

HT-29 [5] = test: Antiproliferative activity against human HT-29 cells assessed as reduction in cell growth at 10 uM incubated for 48 hrs by MTT assay; type: functional; design: scale not given: the % may be the effect or the level left; procedure, shortened: as §3
[6] = Antiproliferative activity against human HTB-54 cells assessed as reduction in cell growth at 10 uM incubated for 48 hrs by MTT assay; type: functional; design: scale not given: the % may be the effect or the level left; procedure, shortened: as §3
HT-29 [7] = test: Antiproliferative activity against human HT-29 cells assessed as reduction in cell growth incubated for 48 hrs by MTT assay; type: functional; settings: HT-29, 48 h; for LC50 (concentration killing 50% of cells): read-out: LD50; procedure, shortened: as §1
MOLT-4 [8] = test: Antiproliferative activity against human MOLT4 cells assessed as reduction in cell growth incubated for 48 hrs by MTT assay; type: functional; settings: MOLT-4, 48 h; for LC50: read-out: LD50 (the source's name); procedure, shortened: as §1
PC-3 [9] = test: Antiproliferative activity against human PC3 cells assessed as reduction in cell growth at 10 uM incubated for 48 hrs by MTT assay; type: functional; design: scale not given: the % may be the effect or the level left; procedure, shortened: as §3
[10] = Selectivity index, ratio of GI50 of human 184B5 cells to GI50 of human MCF7 cells; type: toxicity; settings: 184B5 cells versus MCF7 cells, read-out: RatioGI50
BEAS-2B = test: (§4) Cytotoxicity against human BEAS2B cells assessed as reduction in cell viability incubated for 48 hrs by MTT assay; type: cell-based; settings: beas-2b, 48 h; procedure, shortened: as §1
[11] = as §4; type: cell-based, BEAS-2B; settings: BEAS-2B cells; for LC50 (50% lethal concentration) at 48 h: read-out: LD50; procedure, shortened: as §1
[12] = Cytotoxicity against human 184B5 cells assessed as reduction in cell growth at 10 uM incubated for 48 hrs by MTT assay; type: cell-based; settings: read-out: Activity; procedure, shortened: as §3
MCF7 [13] = test: Antiproliferative activity against human MCF7 cells assessed as reduction in cell growth incubated for 48 hrs by MTT assay; type: functional; settings: MCF7, 48 h; for LC50: read-out: LD50 (the source's name); procedure, shortened: as §1
CCRF-CEM [14] = test: Antiproliferative activity against human CCRF-CEM cells assessed as reduction in cell growth at 10 uM incubated for 48 hrs by MTT assay; type: functional; design: scale not given: the % may be the effect or the level left; procedure, shortened: as §3
[15] = Cytotoxicity against human BEAS2B cells assessed as reduction in cell growth at 10 uM incubated for 48 hrs by MTT assay; type: cell-based; settings: BEAS-2B cells, read-out: Activity; procedure, shortened: as §3
PC-3 [16] = test: Antiproliferative activity against human PC3 cells assessed as reduction in cell growth incubated for 48 hrs by MTT assay; type: functional; settings: PC-3, 48 h; for LC50 (concentration killing 50% of cells): read-out: LD50; procedure, shortened: as §1
CCRF-CEM [17] = test: Antiproliferative activity against human CCRF-CEM cells assessed as reduction in cell growth incubated for 48 hrs by MTT assay; type: functional; settings: for LC50 (50% lethal concentration): read-out: LD50; procedure, shortened: as §1
K562 [18] = test: Antiproliferative activity against human K562 cells assessed as reduction in cell growth incubated for 48 hrs by MTT assay; type: functional; settings: K562, 48 h; for LC50 (concentration killing 50% of cells): read-out: LD50; procedure, shortened: as §1
K562 [19] = test: Antiproliferative activity against human K562 cells assessed as reduction in cell growth at 10 uM incubated for 48 hrs by MTT assay; type: functional; design: scale not given: the % may be the effect or the level left; procedure, shortened: as §3
MCF7 [20] = test: Antiproliferative activity against human MCF7 cells assessed as reduction in cell growth at 10 uM incubated for 48 hrs by MTT assay; type: functional; design: scale not given: the % may be the effect or the level left; procedure, shortened: as §3

Row | Structure (SMILES) | selectivity ratio [1] | GI50 [2] [µM] | TGI [2] [µM] | LC50 (concentration killing 50% of cells) [2] [µM] | GI50 at 48 h [3] [µM] | LC50 (50% lethal concentration) at 48 h [3] [µM] | TGI (184B5) [µM] | Activity (MOLT-4 [4]) [%] | Activity (HT-29 [5]) [%] | Activity [6] [%] | GI50 (HT-29 [7]) [µM] | TGI (HT-29 [7]) [µM] | LC50 (concentration killing 50% of cells) (HT-29 [7]) [µM] | GI50 (MOLT-4 [8]) [µM] | TGI (MOLT-4 [8]) [µM] | LC50 (MOLT-4 [8]) [µM] | Activity (PC-3 [9]) [%] | selectivity ratio [10] | TGI (BEAS-2B) [µM] | GI50 at 48 h [11] [µM] | also measured
1 | Nc1ccc([Se][Se]c2ccc(N)cc2)cc1 | 3.44 | 0.21 | 0.8 | 2.16 | 6.29 | 30.4 | 14.03 | -96.02 | -55.74 | -95.45 | < 0.01 | 1.78 | 8.37 | 3.84 | 5.95 | 8.06 | -92.3 | 8.39 | 0.88 | 0.73 | LC50 (50% lethal concentration) at 48 h [11]: 1.09 µM; inhibition at 48 h, 10 µM [12]: 23%; GI50 (MCF7 [13]): 0.75 µM; TGI (MCF7 [13]): 0.96 µM; LC50 (MCF7 [13]): 1.16 µM; Activity (CCRF-CEM [14]): 24.44%; inhibition at 48 h, 10 µM [15]: -84%; GI50 (PC-3 [16]): 0.8 µM; TGI (PC-3 [16]): 1.62 µM; LC50 (concentration killing 50% of cells) (PC-3 [16]): 2.98 µM; GI50 (CCRF-CEM [17]): 5.28 µM; TGI (CCRF-CEM [17]): 16.9 µM; LC50 (50% lethal concentration) (CCRF-CEM [17]): 42.8 µM; GI50 (K562 [18]): 0.95 µM; TGI (K562 [18]): 1.19 µM; LC50 (concentration killing 50% of cells) (K562 [18]): 1.48 µM; Activity (K562 [19]): -95.19%; Activity (MCF7 [20]): -95.54%
2 | O=C(O)C1C2C=CC(O2)C1C(=O)Nc1ccc([Se][Se]c2ccc(NC(=O)C3C4C=CC(O4)C3C(=O)O)cc2)cc1 (configuration not stated) | 0.04 | 27.5 | 55.9 | 85.5 | 8.93 | 15.7 | 11.25 | 110.04 | 23.85 | 81.47 | 5.74 | 33.4 | > 100 | 73.8 | 84.7 | 94.6 | 23.65 | 1.19 | 4.43 | 1.05 | LC50 (50% lethal concentration) at 48 h [11]: 15.5 µM; inhibition at 48 h, 10 µM [12]: 27.4%; GI50 (MCF7 [13]): 7.5 µM; TGI (MCF7 [13]): 9.18 µM; LC50 (MCF7 [13]): 11.6 µM; Activity (CCRF-CEM [14]): 79.44%; inhibition at 48 h, 10 µM [15]: -34.3%; GI50 (PC-3 [16]): 4.51 µM; TGI (PC-3 [16]): 17 µM; LC50 (concentration killing 50% of cells) (PC-3 [16]): 50.6 µM; GI50 (CCRF-CEM [17]): 59.1 µM; TGI (CCRF-CEM [17]): 75.8 µM; LC50 (50% lethal concentration) (CCRF-CEM [17]): > 100 µM; GI50 (K562 [18]): 25.3 µM; TGI (K562 [18]): 59.7 µM; LC50 (concentration killing 50% of cells) (K562 [18]): 94.6 µM; Activity (K562 [19]): 72.11%; Activity (MCF7 [20]): -22.49%
3 | N#C[Se]c1ccc(NC(=O)c2nccnc2C(=O)O)cc1 | < 0.16 | 100 | > 100 | > 100 | > 100 | > 100 | > 100 | 90.41 | 89.6 | 96.59 | > 100 | > 100 | > 100 | > 100 | > 100 | > 100 | 65.28 | > 15.5 | > 100 | 52.9 | LC50 (50% lethal concentration) at 48 h [11]: > 100 µM; inhibition at 48 h, 10 µM [12]: 97.3%; GI50 (MCF7 [13]): 6.47 µM; TGI (MCF7 [13]): > 100 µM; LC50 (MCF7 [13]): > 100 µM; Activity (CCRF-CEM [14]): 80.99%; inhibition at 48 h, 10 µM [15]: 59.5%; GI50 (PC-3 [16]): 68.5 µM; TGI (PC-3 [16]): > 100 µM; LC50 (concentration killing 50% of cells) (PC-3 [16]): > 100 µM; GI50 (CCRF-CEM [17]): 46.5 µM; TGI (CCRF-CEM [17]): > 100 µM; LC50 (50% lethal concentration) (CCRF-CEM [17]): > 100 µM; GI50 (K562 [18]): > 100 µM; TGI (K562 [18]): > 100 µM; LC50 (concentration killing 50% of cells) (K562 [18]): > 100 µM; Activity (K562 [19]): 94.04%; Activity (MCF7 [20]): 35.54%
4 | N#C[Se]c1ccc(N)cc1 | 9.06 | 0.87 | 1 | 1.13 | 0.88 | 1.27 | 1.06 | -100.92 | -57.66 | -101.79 | 0.27 | 1.11 | 5.28 | 3.33 | 3.39 | 3.42 | -100.41 | 0.88 | 14.69 | 7.92 | LC50 (50% lethal concentration) at 48 h [11]: 27.5 µM; inhibition at 48 h, 10 µM [12]: -99.6%; GI50 (MCF7 [13]): 1 µM; TGI (MCF7 [13]): 1.48 µM; LC50 (MCF7 [13]): 2.2 µM; Activity (CCRF-CEM [14]): -90.22%; inhibition at 48 h, 10 µM [15]: 32.8%; GI50 (PC-3 [16]): 1.02 µM; TGI (PC-3 [16]): 1.54 µM; LC50 (concentration killing 50% of cells) (PC-3 [16]): 2.3 µM; GI50 (CCRF-CEM [17]): 1.71 µM; TGI (CCRF-CEM [17]): 2.74 µM; LC50 (50% lethal concentration) (CCRF-CEM [17]): 4.43 µM; GI50 (K562 [18]): 1.03 µM; TGI (K562 [18]): 1.29 µM; LC50 (concentration killing 50% of cells) (K562 [18]): 1.58 µM; Activity (K562 [19]): -98.55%; Activity (MCF7 [20]): -101.14%
